In one series the test system is Enterococcus faecium. The series can be described thus: Antibacterial activity against Enterococcus faecium ATCC BAA-2317 assessed as inhibition of bacterial growth. The format is functional. The procedure, abridged: (§1)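 Strains grown in ATCC-recommended media in culture tubes at 37 °C with shaking at 225 rpm for 3–8 h, back-diluted to about 10^6 cfu/mL, and incubated in triplicate in 384-well plates with a dilution series of test agent. DMSO vehicle served as negative control; linezolid (E. faecium) and ampicillin (S. aureus) were positive controls. MIC recorded.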

A further series concerns Staphylococcus aureus. In words: Antibacterial activity against Staphylococcus aureus ATCC 25923 assessed as inhibition of bacterial growth. The format is functional. The procedure, abridged:
as §1

A further series concerns HeLa. In words: Cytotoxicity against human HeLa cells assessed as reduction in cell viability incubated for 72 hrs by CellTiter-Glo luminescent cell viability assay. The format is functional, cell-based. The procedure, abridged:
(§2)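 HUVECs (primary, limited passages) were kept in medium 200PRF with low serum growth supplement. HeLa and MCF-7 were kept in MEM with Earle's salts, L-glutamine, 10% FBS and 1% pen/strep. Cells were seeded at 5000 (HUVEC), 2000 (HeLa) or 3000 (MCF-7) per well and treated after 18 h for 72 h (final DMSO ≤0.1%). Viability read by ATP luminescence, vehicle = 100%; EC50 derived.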

The next series has as its system MCF7. The series can be described thus: Cytotoxicity against human MCF7 cells assessed as reduction in cell viability incubated for 72 hrs by CellTiter-Glo luminescent cell viability assay. The series is classed as functional, cell-based. Particulars: MCF7, 72 h. Summed up: as §2
The nature of series [1]: Cytotoxicity against HUVEC assessed as reduction in cell viability incubated for 72 hrs by CellTiter-Glo luminescent cell viability assay. Particulars: human, HUVEC cells. The series is classed as toxicity, cell-based. Summed up:
as §2
On the technique in general: In ATP-based viability assays light output follows the ATP content of the culture.

SMILES strings stand for the structures. Values joined by “and” are separate entries in the source; they are usually repeats but may differ in a detail not shown here. Equal entries are not always repeated. Square brackets hold non-standard residues; d marks the D form. Peptide text beside a SMILES is read from it. * marks the point of attachment. Bmt = C/C=C/C[C@@H](C)[C@@H](O)[C@H](N)C(=O)O; Decanoyl = CCCCCCCCCC(=O)*; Leu(ol) = CC(C)C[C@H](N)CO; Aib = CC(C)(N)C(=O)O

What is called MIC is the least concentration at which growth counts as inhibited. For orientation: EC50 means the midpoint of the concentration-response curve. In the case of `C/C=C/C[C@@H](C)[C@@H](O)[C@H](NC(=O)[C@@H]1CCCN1C(=O)C(C)(C)NC(=O)CCCCCCCCC)C(=O)NC(C)(C)C(=O)N[C@@H](CCC(N)=O)C(=O)N[C@@H](CCC(N)=O)C(=O)NC(C)(C)C(=O)NC(C)(C)C(=O)N[C@@H](CCC(N)=O)C(=O)N[C@H](C(=O)N[C@H](CO)CC(C)C)C(C)C` (Decanoyl-[Aib]P[Bmt][Aib]QQ[Aib][Aib]QV[Leu(ol)]), the MIC was 22 µg/mL and 16 µM in the series on Enterococcus faecium; 11 µg/mL and 8 µM with Staphylococcus aureus. Further, the EC50 is 30 µM with HeLa and 107 µM in the series on MCF7. Also, in series [1], the EC50 at 72 h stood at 8 µM.

Turning to `CC(=O)NC[C@H]1CN(c2ccc(N3CCOCC3)c(F)c2)C(=O)O1` [LINEZOLID], in the series with Enterococcus faecium, the minimal inhibitory concentration (MIC) is 30 µg/mL and 89 µM.

Values taken from ChEMBL document CHEMBL5120853, “Tolypocladamide H and the Proposed Tolypocladamide NRPS in Tolypocladium Species” (J Nat Prod, 2022).
